{"source": "ChEMBL document CHEMBL1129271", "about": "“Synthesis and biological evaluation of certain alkenyldiarylmethanes as anti-HIV-1 agents which act as non-nucleoside reverse transcriptase inhibitors” (J Med Chem, 1996)", "key": {"[1]": {"test_system": "CCRF-CEM", "assay": "The compound was evaluated for prevention of the cytopathic effect of HIV-1 for cytopathicity of HIV-1RF in CEM-SS cells.", "type": "functional, cell-based", "settings": "Homo sapiens", "in_short": "(§1)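 XTT-based microtiter assay of protection from HIV-1 cytopathic effect in CEM-SS cells, read as percent of uninfected drug-free control. EC50 is the concentration giving 50% protection in infected cultures. IC50 is the concentration giving 50% death of mock-infected cells. Values are averages of at least two determinations. Results were confirmed by supernatant RT and p24 levels.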"}, "[2]": {"test_system": "CCRF-CEM", "assay": "The compound was tested for cytotoxicity in CEM-SS cells for mock-infected CEM cells.", "type": "functional, cell-based", "settings": "Homo sapiens", "in_short": "as §1"}, "[3]": {"assay": "(§2) The therapeutic index of the compound is evaluated.", "settings": "read-out: IC50/EC50"}, "[4]": {"test_system": "CCRF-CEM", "assay": "(§3) The compound was evaluated for prevention of the cytopathic effect of HIV-1 for cytopathicity of HIV-1RF in CEM-SS cells; NA= not active", "type": "functional, cell-based, Homo sapiens", "in_short": "as §1"}, "[5]": {"test_system": "CCRF-CEM", "assay": "50% cytotoxic concentration for mock-infected CEM cells", "type": "functional, cell-based", "settings": "Homo sapiens", "in_short": "as §1"}, "[6]": {"test_system": "CCRF-CEM", "assay": "as §3", "type": "functional, cell-based", "settings": "Homo sapiens", "in_short": "as §1"}, "[7]": {"assay": "as §2", "type": "functional"}}, "note": "Active and inactive are the calls of the source. No cut-off for these calls is given here."}
{"smiles": "COC(=O)c1cc(C(=CCCBr)c2cc(Cl)c(OC)c(C(=O)OC)c2)cc(Cl)c1OC", "values": [{"measurement": "EC50", "setting": "[1]", "value": 8, "unit": "µM"}, {"measurement": "IC50", "setting": "[2]", "value": 18, "unit": "µM"}, {"measurement": "selectivity ratio", "setting": "[3]", "value": 2.2}]}
{"smiles": "CCCCCC=C(c1cc(Cl)c(OC)c(C(N)=O)c1)c1cc(Cl)c(OC)c(C(N)=O)c1", "values": [{"measurement": "EC50", "setting": "[4]", "value": "Not Active"}, {"measurement": "IC50", "setting": "[5]", "value": 31, "unit": "µM"}]}
{"smiles": "CCCCCC=C(c1cc(Br)cc(C(=O)OC)c1OC)c1cc(Br)cc(C(=O)OC)c1OC", "values": [{"measurement": "EC50", "setting": "[4]", "value": "Not Active"}, {"measurement": "IC50", "setting": "[2]", "value": 44, "unit": "µM"}]}
{"smiles": "CCCCCC=C(c1cc(Cl)c(O)c(C(=O)NO)c1)c1cc(Cl)c(O)c(C(=O)NO)c1", "values": [{"measurement": "EC50", "setting": "[4]", "value": "Not Active"}, {"measurement": "IC50", "setting": "[2]", "value": 37, "unit": "µM"}]}
{"smiles": "CCCCCC=C(c1cc(Cl)c(OC)c(C(=O)O)c1)c1cc(Cl)c(OC)c(C(=O)O)c1", "values": [{"measurement": "NA", "setting": "[6]", "value": "inactive"}, {"measurement": "IC50", "setting": "[5]", "value": 84, "unit": "µM"}]}
{"smiles": "CCCCCC=C(c1cc(Br)c(O)c(C(=O)O)c1)c1cc(Br)c(O)c(C(=O)O)c1.N.N", "values": [{"measurement": "EC50", "setting": "[4]", "value": "Not Active"}, {"measurement": "IC50", "setting": "[2]", "value": 150, "unit": "µM"}]}
{"smiles": "CCCCCC=C(c1cc(Cl)c(OC)c(C(=O)NC)c1)c1cc(Cl)c(OC)c(C(=O)NC)c1", "values": [{"measurement": "EC50", "setting": "[4]", "value": "Not Active"}, {"measurement": "IC50", "setting": "[5]", "value": 21, "unit": "µM"}]}
{"smiles": "CCCCCCCCCCCCCCCC=C(c1cc(Br)c(OC)c(C(=O)OC)c1)c1cc(Br)c(OC)c(C(=O)OC)c1", "values": [{"measurement": "EC50", "setting": "[1]", "value": "> 28", "unit": "µM"}, {"measurement": "IC50", "setting": "[2]", "value": "> 28", "unit": "µM"}]}
{"smiles": "CCCCCC=C(c1cc(Cl)c(OC)c(C(=O)OC)c1)c1cc(Cl)c(OC)c(C(=O)OC)c1", "values": [{"measurement": "EC50", "setting": "[1]", "value": 16, "unit": "µM"}, {"measurement": "IC50/EC50", "setting": "[7]", "value": "> 1.8"}, {"measurement": "IC50", "setting": "[5]", "value": "> 29.1", "unit": "µM"}]}
{"smiles": "CCCCCCCCCC=C(c1cc(Br)c(OC)c(C(=O)OC)c1)c1cc(Br)c(OC)c(C(=O)OC)c1", "values": [{"measurement": "EC50", "setting": "[1]", "value": "> 30", "unit": "µM"}, {"measurement": "IC50", "setting": "[2]", "value": "> 30", "unit": "µM"}]}
{"smiles": "CCCCCC=C(c1cc(Cl)c(OC)c(C(=O)N(C)C)c1)c1cc(Cl)c(OC)c(C(=O)N(C)C)c1", "values": [{"measurement": "EC50", "setting": "[4]", "value": "Not Active"}, {"measurement": "IC50", "setting": "[5]", "value": 21, "unit": "µM"}]}
{"smiles": "CCCCCC=C(c1cc(Cl)c(O)c(C(=O)O)c1)c1cc(Cl)c(O)c(C(=O)O)c1", "values": [{"measurement": "EC50", "setting": "[1]", "value": "> 91.5", "unit": "µM"}, {"measurement": "IC50", "setting": "[5]", "value": "> 91.5", "unit": "µM"}]}
